Measurements of several laboratories.
Compare with care: the assays were run in different laboratories.
Target: MAP kinase-activated protein kinase 2 (MAPKAPK2, Homo sapiens, UniProt P49137)

Compound	assay	setting	quantity	value
Cn1cc(-c2cc(F)cc(N3CCn4c(cc5c4CCCC5)C3=O)c2CO)cc(Nc2ccc(N3CCN(C4COC4)CC3)cn2)c1=O	enzyme activity, inhibitor	0.1 µM	inhibition	5%
CC(C)(C)c1cc(C=C(C#N)C#N)cc(Br)c1O	enzyme activity, inhibitor	0.5 µM	remaining activity	92.3%
C#Cc1n[nH]c2c(-c3cn(C(C)c4ccccn4)c(=O)[nH]c3=O)cc(F)cc12 (centres unmarked)	enzyme activity, inhibitor	1 µM	inhibition	13.1%
COc1cc(Nc2ncc(F)c(Nc3ccc4c(n3)NC(=O)C(C)(C)O4)n2)cc(OC)c1OC	binding	10 µM	inhibition	0%
COc1cc(Cl)c(C(=O)N[C@@H](CN[C@H]2CC[C@@H](N)CC2)Cc2ccc(C#N)cc2)cc1-c1ccc(CN[C@H](C)c2ccc(C)cc2)o1	enzyme activity, inhibitor	1 µM	remaining activity	107%
Cn1cncc1[C@@](O)(COc1ccc(C#N)cc1-c1ccc(OC(F)(F)F)cc1)c1ccc(C#N)cc1	cell-free assay, competition with immobilised ligand	1 µM	remaining binding	61%
Cc1nn(C)cc1-c1nc2c(N3CCN(Cc4ccc(Cl)cc4)CC3)c(Cl)cnc2[nH]1	binding, competition with immobilised ligand	1 µM	remaining binding	100%
COc1ncccc1-c1cnn2ccc(N3CCN(C(=O)OC(C)C)CC3)nc12	binding, competition with immobilised ligand	1 µM	remaining binding	100%
O=c1[nH]c2ccccc2n1C1CCN(Cc2ccc(-c3[nH]c4cc5ncnc5cc4nc3-c3ccccc3)cc2)CC1	cell-free assay	0.5 µM	remaining signal	98.7%
Nc1ncc(-c2nc(N3CCOCC3)nc(N3CCOCC3)n2)c(C(F)F)n1	binding, competition with immobilised ligand	10 µM	remaining binding	85%
Cn1cc(-c2cccc(N3CCc4c(sc5c4CC(C)(C)C5)C3=O)c2CO)cc(Nc2ccncn2)c1=O	enzyme activity, inhibitor	1 µM	inhibition	-5%
